{"source": "ChEMBL document CHEMBL1255201", "about": "“A novel arylethynyltriazole acyclonucleoside inhibits proliferation of drug-resistant pancreatic cancer cells” (2010)", "tested_on": "MIA PaCa-2", "experiment": "Growth inhibition of human MIAPaCa2 cells after 48 hrs by MTT assay", "format": "functional", "in_short": "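Cells seeded at 15,000/well, attached overnight, then medium replaced with fresh medium alone (control) or medium containing compound; 48 h at 37 °C, 5% CO2. Viable cells quantified by MTT colorimetric assay.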", "data": [{"smiles": "Nc1ccn([C@@H]2O[C@H](CO)[C@@H](O)C2(F)F)c(=O)n1", "note": "[GEMCITABINE]", "values": [{"measurement": "inhibition (INH)", "value": 30, "unit": "%"}]}]}
